Results from PMC6331009 (Chemosphere, 2017).
Like-named read-outs stand apart in the source and are kept apart here.

Key:
Assay type in all cases: biochemical
UGT1A9 [1] = target: T1, UGT1A9 (Homo sapiens, UniProt O60656); experiment: 4-MU glucuronidation, UPLC-UV, Lineweaver-Burk slope replot
T1 sequence (O60656 26-530): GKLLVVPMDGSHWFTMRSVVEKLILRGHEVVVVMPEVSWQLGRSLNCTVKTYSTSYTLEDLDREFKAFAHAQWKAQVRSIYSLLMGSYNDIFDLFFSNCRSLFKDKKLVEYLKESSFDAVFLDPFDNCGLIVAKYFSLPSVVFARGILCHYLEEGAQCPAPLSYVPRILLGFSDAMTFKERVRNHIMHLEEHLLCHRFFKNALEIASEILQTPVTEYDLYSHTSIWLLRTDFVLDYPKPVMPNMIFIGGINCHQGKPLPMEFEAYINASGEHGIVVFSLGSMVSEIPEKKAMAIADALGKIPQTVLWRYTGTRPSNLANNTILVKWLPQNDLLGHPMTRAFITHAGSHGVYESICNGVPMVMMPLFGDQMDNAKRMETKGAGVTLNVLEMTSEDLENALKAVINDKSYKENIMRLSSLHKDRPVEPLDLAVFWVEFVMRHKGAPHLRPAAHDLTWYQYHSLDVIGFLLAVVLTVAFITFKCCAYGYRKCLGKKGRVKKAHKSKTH
Procedure, shortened: (§1)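 Recombinant human UGT isoform expressed in insect cells. 4-MU was varied, with or without test compound at levels giving 20%, 40%, 60% and 80% inhibition. After 5 min at 37 °C, 5 mM UDPGA was added; reactions ran 30–120 min. Glucuronide was quantified by UPLC-UV at 316 nm against a 7-hydroxycoumarin internal standard, with points as duplicate means. Inhibition type came from Lineweaver-Burk plots, and Ki from a replot of slopes against inhibitor concentration.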

UGT1A9 [2] = target: T1, UGT1A9; experiment: 4-MU glucuronidation, UPLC-UV, dose response
Procedure, shortened: (§2)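 Recombinant human UGT isoform expressed in baculovirus-infected insect cells. Test compound at 0, 0.5, 1, 5, 10, 20, 40, 60, 80 and 100 µM, with no-compound controls. After 5 min preincubation at 37 °C, 5 mM UDPGA was added to start the reaction. Reactions were stopped at 30–120 min with acetonitrile containing 7-hydroxycoumarin internal standard. 4-MU glucuronide was measured by C18 UPLC with UV at 316 nm as the peak-area ratio to internal standard. Two independent experiments in duplicate.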

UGT2B4 [3] = target: T2, UGT2B4 (Homo sapiens, UniProt P06133); experiment: 4-MU glucuronidation, UPLC-UV, dose response
T2 sequence (P06133 24-528): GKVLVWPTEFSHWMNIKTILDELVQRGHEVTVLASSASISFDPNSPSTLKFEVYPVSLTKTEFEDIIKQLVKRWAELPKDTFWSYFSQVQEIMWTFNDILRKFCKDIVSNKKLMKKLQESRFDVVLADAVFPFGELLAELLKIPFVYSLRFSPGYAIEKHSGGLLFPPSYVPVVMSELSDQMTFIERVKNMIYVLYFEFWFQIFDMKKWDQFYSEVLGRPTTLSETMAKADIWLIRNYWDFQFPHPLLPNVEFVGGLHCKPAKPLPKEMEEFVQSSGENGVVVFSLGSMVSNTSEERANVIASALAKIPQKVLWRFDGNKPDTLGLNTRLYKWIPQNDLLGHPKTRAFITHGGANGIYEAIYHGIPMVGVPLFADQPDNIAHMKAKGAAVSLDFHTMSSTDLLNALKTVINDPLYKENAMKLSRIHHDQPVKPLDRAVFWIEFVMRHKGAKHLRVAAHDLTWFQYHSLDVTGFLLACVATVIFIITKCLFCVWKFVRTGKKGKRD
Procedure, shortened: as §2

UGT2B4 [4] = target: T2, UGT2B4; experiment: 4-MU glucuronidation, UPLC-UV, Lineweaver-Burk slope replot
Procedure, shortened: as §1

UGT1A7 [5] = target: T3, UGT1A7 (Homo sapiens, UniProt Q9HAW7); experiment: as above
T3 sequence (Q9HAW7 26-530): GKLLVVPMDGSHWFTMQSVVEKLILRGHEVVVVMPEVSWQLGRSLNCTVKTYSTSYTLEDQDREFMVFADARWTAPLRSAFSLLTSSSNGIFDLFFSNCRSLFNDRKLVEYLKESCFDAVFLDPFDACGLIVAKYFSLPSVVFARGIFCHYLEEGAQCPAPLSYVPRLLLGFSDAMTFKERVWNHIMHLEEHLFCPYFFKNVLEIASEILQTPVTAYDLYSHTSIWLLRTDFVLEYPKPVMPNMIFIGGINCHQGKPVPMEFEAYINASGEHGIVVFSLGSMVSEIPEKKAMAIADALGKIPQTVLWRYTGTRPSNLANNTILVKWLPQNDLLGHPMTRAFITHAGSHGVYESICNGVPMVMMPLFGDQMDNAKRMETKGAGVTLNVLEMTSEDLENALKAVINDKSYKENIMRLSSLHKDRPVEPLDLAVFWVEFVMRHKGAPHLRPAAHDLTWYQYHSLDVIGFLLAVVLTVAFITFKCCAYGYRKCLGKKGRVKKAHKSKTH
Procedure, shortened: as §1

UGT1A6 [6] = target: T4, UGT1A6 (Homo sapiens, UniProt P19224); experiment: as above
T4 sequence (P19224 27-532): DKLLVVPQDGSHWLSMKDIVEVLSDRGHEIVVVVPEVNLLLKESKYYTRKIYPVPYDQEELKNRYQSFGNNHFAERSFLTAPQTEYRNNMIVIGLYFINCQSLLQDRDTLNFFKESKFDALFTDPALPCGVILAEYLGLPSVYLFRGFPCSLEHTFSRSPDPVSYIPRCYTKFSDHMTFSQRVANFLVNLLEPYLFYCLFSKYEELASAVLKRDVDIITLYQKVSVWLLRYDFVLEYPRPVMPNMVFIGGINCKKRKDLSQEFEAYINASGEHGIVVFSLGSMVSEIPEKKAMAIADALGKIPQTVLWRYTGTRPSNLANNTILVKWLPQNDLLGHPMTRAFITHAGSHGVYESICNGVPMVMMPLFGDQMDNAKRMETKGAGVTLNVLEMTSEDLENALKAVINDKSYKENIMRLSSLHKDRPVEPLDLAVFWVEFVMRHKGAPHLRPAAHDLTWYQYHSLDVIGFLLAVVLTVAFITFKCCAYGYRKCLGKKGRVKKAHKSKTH
Procedure, shortened: as §1

UGT1A7 [7] = target: T3, UGT1A7; experiment: 4-MU glucuronidation, UPLC-UV, dose response
Procedure, shortened: as §2

UGT1A6 [8] = target: T4, UGT1A6; experiment: 4-MU glucuronidation, UPLC-UV, dose response
Procedure, shortened: as §2

[9] = competitive, 4-MU varied, UDPGA 5 mM, MgCl2 5 mM, Tris-HCl pH 7.4, 37 °C
[10] = competitive, 4-MU 30 μM, UDPGA 5 mM, MgCl2 5 mM, Tris-HCl pH 7.4, 37 °C

Row | Compound | Ki (UGT1A9 [1]) | IC50 (UGT1A9 [2]) | IC50 (UGT2B4 [3]) | Ki (UGT2B4 [4]) | Ki (UGT1A9 [1]; [9]) | IC50 (UGT1A9 [2]; [10]) | further results
1 | CCCCOC(=O)c1ccccc1C(=O)OCCCC [DBP] | 22.8 µM | 17.6 µM | 11.9 µM | 4.93 µM |  |  | 
2 | CCCCOCCOC(=O)c1ccccc1C(=O)OCCOCCCC [BBOP] | 73.7 µM | 28.3 µM |  |  |  |  | Ki (UGT1A7 [5]): 23.6 µM; Ki (UGT1A6 [6]): 15.5 µM; IC50 (UGT1A7 [7]): 18.2 µM; IC50 (UGT1A6 [8]): 35.1 µM
3 | O=C(OC1CCCCC1)c1ccccc1C(=O)OC1CCCCC1 [DCHP] |  |  |  |  | 1.07 µM | 1.46 µM | 
4 | COCCOC(=O)c1ccccc1C(=O)OCCOC [DMEP] |  |  |  |  | 4.51 µM | 18.2 µM | 
5 | CC(C)COC(=O)c1ccccc1C(=O)OCC(C)C [DiBP] | 2.79 µM | 7.03 µM | 5.89 µM | 6.79 µM |  |  | 
6 | CC(C)CCOC(=O)c1ccccc1C(=O)OCCC(C)C [DiPP] | 5.61 µM | 14.7 µM |  |  |  |  | 
7 | CCCCCCOC(=O)c1ccccc1C(=O)OCCCCCC [DHP] |  |  |  |  | 0.58 µM | 25.4 µM | 
8 | CCCCCOC(=O)c1ccccc1C(=O)OCCCCC [DPP] | 1.74 µM | 18.5 µM |  |  |  |  | 
9 | CCCCOC(=O)c1ccccc1C(=O)OCc1ccccc1 [BBZP] | 0.84 µM | 5.54 µM | 13.8 µM | 7.23 µM |  |  | Ki (UGT1A7 [5]): 12.2 µM; Ki (UGT1A6 [6]): 52.3 µM; IC50 (UGT1A7 [7]): 19.5 µM; IC50 (UGT1A6 [8]): 53.2 µM
10 | C=CCOC(=O)c1ccccc1C(=O)OCC=C [DAP] |  |  |  |  |  |  | IC50 (UGT2B4 [3]; competitive, 4-MU 1000 μM, UDPGA 5 mM, MgCl2 5 mM, Tris-HCl pH 7.4, 37 °C): 14.3 µM; Ki (UGT2B4 [4]; [9]): 6.73 µM
